Most compounds without a hit are left out; they make up all but 2.3% or so of the library.
GSTO1 inh: blocks human GSTO1 in RBBP9 counter-screen. recombinant GSTO1, activity-based probe fluorescence polarization. 1.1% of 300,000 active. inhibition, % at 5.96 µM;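 active = inhibition above the campaign mean inhibition plus 3 SD, cut at about 35% in these data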
PAD4 FP inh: PAD4 (human) enzyme inhibition. recombinant PAD4, RCA probe fluorescence polarization. inhibition, % at 6.36 µM. 0.41% of 330,000 active. Q9UM07;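 active = percent inhibition above a cutoff equal to the mean of all tested compounds plus 3 SD, cut at about 15% in these data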
PRMT1 FP inh: inhibitors of human PRMT1; recombinant PRMT1, activity-based probe fluorescence polarization; inhibition, % at 2.79 µM; 1.3% of 370,000 active; AID 652257;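 active = inhibition above about 21% made by adding two undisclosed values, limit read from the data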
Target sequence (Q99873 whole entry, looked up): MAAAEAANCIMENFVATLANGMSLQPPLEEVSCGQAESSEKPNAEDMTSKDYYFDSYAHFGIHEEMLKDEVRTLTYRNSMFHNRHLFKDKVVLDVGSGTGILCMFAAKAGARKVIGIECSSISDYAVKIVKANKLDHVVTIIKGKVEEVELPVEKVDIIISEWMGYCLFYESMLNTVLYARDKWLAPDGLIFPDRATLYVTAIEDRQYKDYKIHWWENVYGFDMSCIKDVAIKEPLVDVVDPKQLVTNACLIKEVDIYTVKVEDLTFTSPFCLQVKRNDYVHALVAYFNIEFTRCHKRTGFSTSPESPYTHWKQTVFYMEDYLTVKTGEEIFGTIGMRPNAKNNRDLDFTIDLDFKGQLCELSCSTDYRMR
RBBP9 inhibitor: blocks human serine hydrolase RBBP9. O75884. recombinant RBBP9, FP-Rh probe fluorescence polarization. inhibition, % at 7.94 µM. 0.2% of 220,000 active. AID 1515;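 active = inhibition above the campaign mean of all tested compounds plus 3 SD, cut at about 14% in these data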
Target sequence (O75884 whole entry, looked up): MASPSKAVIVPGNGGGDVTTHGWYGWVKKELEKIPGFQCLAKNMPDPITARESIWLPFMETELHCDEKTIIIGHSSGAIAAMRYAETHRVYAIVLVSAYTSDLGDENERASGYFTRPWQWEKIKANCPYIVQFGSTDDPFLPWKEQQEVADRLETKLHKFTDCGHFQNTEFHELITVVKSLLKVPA
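Test system: recombinant human RBBP9; Timing: 30 min then 45 min, 25 °C; Detection: fluorescence polarization; Control set: RBBP9 with DMSO as uninhibited control, no-protein wells as full inhibition; Compound dosing: one concentration, 7.94 µM nominal, 0.794% DMSO; Probe or stimulus: FP-Rh activity-based probe, 375 nM before mixing.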
PME-1 primary: blocks human protein phosphatase methylesterase 1. recombinant PME-1, FP-Rh probe fluorescence polarization. inhibition, % at 5.9 µM. 0.53% of 320,000 active;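 active = inhibition above the campaign mean of all compounds plus 3 SD, cut at about 26% in these data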;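 note: competitive labeling of PME-1 active site by serine hydrolase directed probe; inhibitors block probe labeling so polarization falls and inhibition rises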
Fam108B counter: blocks mouse Fam108B hydrolase in RBBP9 counter-screen. AID 1947. inhibition, % at 9.51 µM. 0.33% of 300,000 active. recombinant Fam108B, FP-Rh probe fluorescence polarization;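 active = inhibition above the screen mean inhibition plus 3 SD, computed separately per campaign, cut at about 18% in these data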;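 note: inhibitors lower polarization as less probe binds the enzyme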
Hits are given with their value.

How did Cc1cccc2cc(C#N)c(SCC(=O)Nc3ccccc3N3CCOCC3)nc12 do in these assays?
GSTO1 inh: inactive; PAD4 FP inh: inactive; PRMT1 FP inh: inactive; RBBP9 inhibitor: inactive; PME-1 primary: inactive; Fam108B counter: inactive

Results for Cc1[nH]c2ccccc2c1/C=N/NC(=O)c1cc(-c2ccncc2)nc2ccccc12 ?
GSTO1 inh: inactive; PAD4 FP inh: inactive; PRMT1 FP inh: inactive; PME-1 primary: 26; Fam108B counter: inactive

Results for CC1CCCC(C(=O)O)N1C(=O)CCS (centres undefined) ?
GSTO1 inh: inactive; PAD4 FP inh: inactive; PRMT1 FP inh: 25; RBBP9 inhibitor: inactive; PME-1 primary: inactive; Fam108B counter: inactive

Results for Cc1sc(N)c(C(=O)c2ccccc2)c1C ?
GSTO1 inh: inactive; PAD4 FP inh: inactive; PRMT1 FP inh: 41; RBBP9 inhibitor: inactive; PME-1 primary: inactive; Fam108B counter: inactive

What do the screens show for `Nc1ccc(O)c2ccccc12`?
GSTO1 inh: 62; PAD4 FP inh: inactive; PME-1 primary: inactive; Fam108B counter: inactive

What do the screens show for `COc1cc(-c2nc(C(=O)NC3CCN(Cc4ccccc4)CC3)cc3c2[nH]c2ccccc23)cc(OC)c1OC`?
GSTO1 inh: inactive; PAD4 FP inh: inactive; PME-1 primary: inactive; Fam108B counter: inactive

What do the screens show for `Cc1ccc(-n2nc(C)c(NC(=O)CCl)c2C)cc1`?
GSTO1 inh: 84.1; PAD4 FP inh: inactive; PRMT1 FP inh: inactive; RBBP9 inhibitor: inactive; PME-1 primary: inactive; Fam108B counter: inactive

What do the screens show for `c1ccc(C2=Nc3ccccc3SC2c2nc3ccccc3[nH]2)cc1` (centres undefined)?
GSTO1 inh: inactive; PAD4 FP inh: 28; RBBP9 inhibitor: inactive; PME-1 primary: inactive; Fam108B counter: inactive

How did CCC1CCCCN1C(=S)NN=C(C)c1ccccn1 (centres undefined) do in these assays?
PRMT1 FP inh: 24

What do the screens show for `CN1CCN(c2ccc3c(c2)Oc2ccccc2CN(Cc2cn(Cc4ccccc4C(F)(F)F)nn2)S3(=O)=O)CC1`?
PRMT1 FP inh: inactive

What do the screens show for `CC1CCCC(C)N1/N=C/c1ccc(O)c(O)c1` (centres undefined)?
GSTO1 inh: 36; PAD4 FP inh: inactive; PRMT1 FP inh: inactive; PME-1 primary: inactive; Fam108B counter: inactive

How did CCO[C@@H]1OC(C(=O)N2CCN(Cc3ccccc3)CC2)=C[C@H](c2cn(C(C)=O)c3ccccc23)[C@H]1CCCO do in these assays?
GSTO1 inh: inactive; PAD4 FP inh: inactive; PRMT1 FP inh: inactive; RBBP9 inhibitor: inactive; PME-1 primary: 71; Fam108B counter: inactive

Results for O=C(O)c1cc(NS(=O)(=O)c2cccc3nsnc23)cc(C(=O)O)c1 ?
GSTO1 inh: inactive; PAD4 FP inh: inactive; PRMT1 FP inh: inactive; PME-1 primary: inactive; Fam108B counter: inactive

Results for COC/C=C/C1=CC2=CC(=O)C(C)(OC(=O)c3cnc4ccccc4n3)C(=O)C2=CN1CCc1ccccn1 (centres undefined) ?
GSTO1 inh: inactive; PAD4 FP inh: 34; PME-1 primary: inactive; Fam108B counter: inactive

Results for Cc1ccc(OCC(=O)c2cc(C)c(C)cc2C)c([N+](=O)[O-])n1 ?
GSTO1 inh: inactive; PAD4 FP inh: inactive; PRMT1 FP inh: 24; RBBP9 inhibitor: inactive; PME-1 primary: inactive; Fam108B counter: inactive

Results for CCc1nnc2n1N=C(c1ccc(Cl)cc1)CS2 ?
GSTO1 inh: inactive; PAD4 FP inh: inactive; PRMT1 FP inh: inactive; PME-1 primary: inactive; Fam108B counter: inactive

How did CSc1nc(N)nc2c1ncn2C1OC(CO)C(O)C1O (centres undefined) do in these assays?
PRMT1 FP inh: inactive

Results for COC(=O)c1ccc(Cl)c(NC(=O)CSc2nnc(-c3ccncc3)o2)c1 ?
GSTO1 inh: inactive; PAD4 FP inh: inactive; PRMT1 FP inh: inactive; PME-1 primary: inactive; Fam108B counter: inactive

What do the screens show for `Cc1ccc(C)c(C(=O)COc2ccc(C)nc2[N+](=O)[O-])c1`?
GSTO1 inh: inactive; PAD4 FP inh: inactive; PRMT1 FP inh: 21; RBBP9 inhibitor: inactive; PME-1 primary: inactive; Fam108B counter: inactive

Results for Cc1ccc(C)c(Cn2c(=O)n(CCC(=O)NCc3ccco3)c(=O)c3ccccc32)c1 ?
GSTO1 inh: inactive; PAD4 FP inh: inactive; PRMT1 FP inh: inactive; RBBP9 inhibitor: inactive; PME-1 primary: inactive; Fam108B counter: inactive

How did COc1cccc(/C=N/NC(=O)c2ccc3nc[nH]c3c2)c1O do in these assays?
GSTO1 inh: inactive; PAD4 FP inh: inactive; PRMT1 FP inh: inactive; RBBP9 inhibitor: inactive; PME-1 primary: inactive; Fam108B counter: inactive

Results for N#CC1=C(N)C2=CCCC[C@H]2[C@H](c2ccccc2)C1(C#N)C#N ?
GSTO1 inh: inactive; PAD4 FP inh: inactive; PRMT1 FP inh: 24; RBBP9 inhibitor: inactive; PME-1 primary: inactive; Fam108B counter: inactive

What do the screens show for `Cc1cccc(C)c1N1C(=O)[C@@H]2C(c3ccccc3Cl)=NO[C@@H]2C1=O`?
GSTO1 inh: inactive; PAD4 FP inh: inactive; PRMT1 FP inh: inactive; RBBP9 inhibitor: inactive; PME-1 primary: inactive; Fam108B counter: inactive

What do the screens show for `Cc1ccc(C2=NCCNC2=O)c(C)c1`?
GSTO1 inh: inactive; PAD4 FP inh: inactive; PRMT1 FP inh: inactive; RBBP9 inhibitor: inactive; PME-1 primary: inactive; Fam108B counter: inactive

What do the screens show for `Oc1ccc(/C=N/Nc2ccc(C(F)(F)F)cn2)c(O)c1`?
GSTO1 inh: inactive; PAD4 FP inh: inactive; PRMT1 FP inh: inactive; PME-1 primary: 37; Fam108B counter: inactive

How did CC(C)(C)OC(=O)NCCCCC1=CC2=CC(=O)C(C)(OC(=O)c3cnc4ccccc4n3)C(=O)C2=CO1 (centres undefined) do in these assays?
GSTO1 inh: inactive; PAD4 FP inh: inactive; PME-1 primary: inactive; Fam108B counter: inactive

Results for O=C(CN1CCN(c2ccccc2)CC1)N1CCc2ccccc21 ?
GSTO1 inh: inactive; PAD4 FP inh: inactive; PRMT1 FP inh: inactive; PME-1 primary: inactive; Fam108B counter: inactive

How did CN(C)S(=O)(=O)N1CCCC(C(=O)c2ccc(-c3ccccc3)c(F)c2)C1 (centres undefined) do in these assays?
GSTO1 inh: inactive; PAD4 FP inh: inactive; PRMT1 FP inh: inactive; RBBP9 inhibitor: inactive; PME-1 primary: inactive; Fam108B counter: inactive

How did CCOC(=O)N1CCN(CC(O)COCc2ccc(Cl)cc2)CC1 (centres undefined) do in these assays?
PRMT1 FP inh: inactive; RBBP9 inhibitor: inactive

Results for COc1ccc(OC)c(N2C(=O)[C@@H]3C(c4ccccc4Cl)=NO[C@@H]3C2=O)c1 ?
GSTO1 inh: 37; PAD4 FP inh: inactive; PRMT1 FP inh: inactive; RBBP9 inhibitor: inactive; PME-1 primary: inactive; Fam108B counter: inactive

Compound activity deposited in PubChem BioAssay by The Scripps Research Institute Molecular Screening Center.
